Reference: ChEMBL document CHEMBL3627671, “Novel derivatives of nitro-substituted salicylic acids: Synthesis, antimicrobial activity and cytotoxicity” (Bioorg Med Chem, 2015)
In brackets after ≈: the same amount, converted by molar mass.

Legend:
Assay type in all cases: functional
Nakaseomyces glabratus [1] = assay: Antifungal activity against Candida glabrata 20/I after 24 hrs by microdilution broth method
Summary of the method: (§1)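 CLSI M27-A3 broth microdilution in RPMI 1640 with glutamine, buffered to pH 7.0 with MOPS; DMSO diluent. Yeast inoculum 5 × 10^3 ± 0.2 CFU/mL. Moulds grown on Sabouraud agar 3–10 days before spore harvest, final inoculum 0.5-5 × 10^4 CFU/mL, checked in a Bürker chamber. Incubated dark, humid, 35 °C, read at 24 and 48 h visually and at 540 nm. MIC taken as ≥80% (yeasts) or ≥50% (filamentous) growth reduction versus control.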

Mycobacterium kansasii [2] = assay: Antimycobacterial activity against Mycobacterium kansasii 235/80 after 14 days; settings: 235/80, 336 h
Summary of the method: (§2)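 Šula's semisynthetic medium micromethod at 37 °C, read after 7, 14 and 21 days. The 1.0 McFarland suspension was diluted 10^-4. MIC determined. 6509/96 is a clinical isolate.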

Enterococcus sp. [3] = assay: Antibacterial activity against Enterococcus sp. J 14365/08 after 24 hrs by microdilution broth method; settings: J 14365/08, 24 h
Summary of the method: (§3)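 Mueller-Hinton broth microdilution (modified M07-A07), pH 7.4 (±0.2). Compounds dissolved in DMSO, tested at final 500 to 0.49 µmol/L. Inoculum in sterile water matched to 0.5 McFarland. Incubated in the dark, humid atmosphere, 35 °C, read at 24 and 48 h visually and at 540 nm. MIC taken as ≥95% growth reduction (IC95) versus control.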

Staphylococcus aureus [4] = assay: Antibacterial activity against Staphylococcus aureus CCM 4516/08 after 48 hrs by microdilution broth method; settings: CCM 4516/08, 48 h
Pseudomonas aeruginosa [5] = assay: Antibacterial activity against Pseudomonas aeruginosa CCM 1961 after 48 hrs by microdilution broth method; settings: CCM 1961, 48 h; summary of the method: as §3
[6] = test system: Trichophyton mentagrophytes; assay: Antifungal activity against Trichophyton mentagrophytes 445 after 24 hrs by microdilution broth method; settings: Trichophyton mentagrophytes, 445, 24 h
Mycobacterium kansasii [7] = assay: Antimycobacterial activity against Mycobacterium kansasii 6509/96 after 21 days; settings: 6509/96, 504 h; summary of the method: as §2
[8] = test system: Mycobacterium tuberculosis; assay: Antimycobacterial activity against Mycobacterium tuberculosis H37Rv 331/88 after 14 days; settings: H37Rv 331/88, 336 h
Trichosporon asahii [9] = assay: Antifungal activity against Trichosporon asahii 1188 after 24 hrs by microdilution broth method; settings: Trichosporon asahii, 1188, 24 h; summary of the method: as §1
[10] = test system: Trichophyton mentagrophytes; assay: Antifungal activity against Trichophyton mentagrophytes 445 after 48 hrs by microdilution broth method; settings: Trichophyton mentagrophytes, 445, 48 h
Klebsiella pneumoniae [11] = assay: Antibacterial activity against Klebsiella pneumoniae D 11750/08 after 48 hrs by microdilution broth method; settings: D 11750/08, 48 h; summary of the method: as §3
[12] = test system: Mycobacterium tuberculosis; assay: Antimycobacterial activity against Mycobacterium tuberculosis H37Rv 331/88 after 21 days; settings: H37Rv 331/88, 504 h
Mycobacterium kansasii [13] = assay: Antimycobacterial activity against Mycobacterium kansasii 6509/96 after 7 days; settings: 6509/96, 168 h; summary of the method: as §2
Lichtheimia corymbifera [14] = assay: Antifungal activity against Absidia corymbifera 272 after 24 hrs by microdilution broth method; settings: Lichtheimia corymbifera, 272, 24 h; summary of the method: as §1
Mycobacterium kansasii [15] = assay: Antimycobacterial activity against Mycobacterium kansasii 235/80 after 21 days; settings: 235/80, 504 h; summary of the method: as §2
Klebsiella pneumoniae [16] = assay: Antibacterial activity against Klebsiella pneumoniae D 11750/08 after 24 hrs by microdilution broth method; settings: D 11750/08, 24 h; summary of the method: as §3
Enterococcus sp. [17] = assay: Antibacterial activity against Enterococcus sp. J 14365/08 after 48 hrs by microdilution broth method; settings: J 14365/08, 48 h; summary of the method: as §3
Staphylococcus aureus [18] = assay: Antibacterial activity against methicillin-resistant Staphylococcus aureus H 5996/08 after 24 hrs by microdilution broth method; settings: H 5996/08, 24 h
Aspergillus fumigatus [19] = assay: Antifungal activity against Aspergillus fumigatus 231 after 24 hrs by microdilution broth method; settings: Aspergillus fumigatus, 231, 24 h; summary of the method: as §1
Candida albicans [20] = assay: Antifungal activity against Candida albicans ATCC 44859 after 24 hrs by microdilution broth method; settings: ATCC 44859, 24 h; summary of the method: as §1
[21] = test system: Staphylococcus epidermidis; assay: Antibacterial activity against Staphylococcus epidermidis H 6966/08 after 24 hrs by microdilution broth method; settings: H 6966/08, 24 h; summary of the method: as §3
Candida tropicalis [22] = assay: Antifungal activity against Candida tropicalis 156 after 48 hrs by microdilution broth method; settings: Candida tropicalis, 156, 48 h; summary of the method: as §1
Mycobacterium kansasii [23] = assay: Antimycobacterial activity against Mycobacterium kansasii 6509/96 after 14 days; settings: 6509/96, 336 h; summary of the method: as §2
Escherichia coli [24] = assay: Antibacterial activity against Escherichia coli CCM4517 after 48 hrs by microdilution broth method; settings: CCM4517, 48 h; summary of the method: as §3
Klebsiella pneumoniae [25] = assay: Antibacterial activity against ESBL-positive Klebsiella pneumoniae J 14368/08 after 48 hrs by microdilution broth method; settings: J 14368/08, 48 h; summary of the method: as §3
Mycobacterium kansasii [26] = assay: Antimycobacterial activity against Mycobacterium kansasii 235/80 after 7 days; settings: 235/80, 168 h; summary of the method: as §2
[27] = test system: Staphylococcus epidermidis; assay: Antibacterial activity against Staphylococcus epidermidis H 6966/08 after 48 hrs by microdilution broth method; settings: H 6966/08, 48 h; summary of the method: as §3
Candida tropicalis [28] = assay: Antifungal activity against Candida tropicalis 156 after 24 hrs by microdilution broth method; settings: Candida tropicalis, 156, 24 h; summary of the method: as §1
Pseudomonas aeruginosa [29] = assay: Antibacterial activity against Pseudomonas aeruginosa CCM 1961 after 24 hrs by microdilution broth method; settings: CCM 1961, 24 h; summary of the method: as §3
Aspergillus fumigatus [30] = assay: Antifungal activity against Aspergillus fumigatus 231 after 48 hrs by microdilution broth method; settings: Aspergillus fumigatus, 231, 48 h; summary of the method: as §1
Mycobacterium avium [31] = assay: Antimycobacterial activity against Mycobacterium avium 330/80 after 21 days; settings: 330/80, 504 h
Pichia kudriavzevii [32] = assay: Antifungal activity against Candida krusei E28 after 48 hrs by microdilution broth method; settings: E28, 48 h; summary of the method: as §1
Pichia kudriavzevii [33] = assay: Antifungal activity against Candida krusei E28 after 24 hrs by microdilution broth method; settings: E28, 24 h; summary of the method: as §1
Staphylococcus aureus [34] = assay: Antibacterial activity against methicillin-resistant Staphylococcus aureus H 5996/08 after 48 hrs by microdilution broth method; settings: H 5996/08, 48 h
Candida albicans [35] = assay: Antifungal activity against Candida albicans ATCC 44859 after 48 hrs by microdilution broth method; settings: ATCC 44859, 48 h; summary of the method: as §1
Lichtheimia corymbifera [36] = assay: Antifungal activity against Absidia corymbifera 272 after 48 hrs by microdilution broth method; settings: Lichtheimia corymbifera, 272, 48 h; summary of the method: as §1
Staphylococcus aureus [37] = assay: Antibacterial activity against Staphylococcus aureus CCM 4516/08 after 24 hrs by microdilution broth method; settings: CCM 4516/08, 24 h
Escherichia coli [38] = assay: Antibacterial activity against Escherichia coli CCM4517 after 24 hrs by microdilution broth method; settings: CCM4517, 24 h; summary of the method: as §3
Trichosporon asahii [39] = assay: Antifungal activity against Trichosporon asahii 1188 after 48 hrs by microdilution broth method; settings: Trichosporon asahii, 1188, 48 h; summary of the method: as §1
Klebsiella pneumoniae [40] = assay: Antibacterial activity against ESBL-positive Klebsiella pneumoniae J 14368/08 after 24 hrs by microdilution broth method; settings: J 14368/08, 24 h; summary of the method: as §3
Nakaseomyces glabratus [41] = assay: Antifungal activity against Candida glabrata 20/I after 48 hrs by microdilution broth method; summary of the method: as §1
Mycobacterium avium [42] = assay: Antimycobacterial activity against Mycobacterium avium 330/80 after 14 days; settings: 330/80, 336 h

O=C(Nc1cccc([N+](=O)[O-])c1)c1cc([N+](=O)[O-])ccc1O
MIC (Nakaseomyces glabratus [1]): > 250 µM
MIC (Mycobacterium kansasii [2]): 62.5 µM (≈ 19 µg/mL)
MIC (Enterococcus sp. [3]): > 500 µM
MIC (Staphylococcus aureus [4]): 500 µM (≈ 152 µg/mL)
MIC (Pseudomonas aeruginosa [5]): > 500 µM
MIC [6]: > 250 µM
MIC (Mycobacterium kansasii [7]): 125 µM (≈ 37.9 µg/mL)
MIC [8]: 62.5 µM (≈ 19 µg/mL)
MIC (Trichosporon asahii [9]): > 250 µM
MIC [10]: > 250 µM
MIC (Klebsiella pneumoniae [11]): > 500 µM
MIC [12]: 62.5 µM (≈ 19 µg/mL)
MIC (Mycobacterium kansasii [13]): 62.5 µM (≈ 19 µg/mL)
MIC (Lichtheimia corymbifera [14]): > 250 µM
MIC (Mycobacterium kansasii [15]): 125 µM (≈ 37.9 µg/mL)
MIC (Klebsiella pneumoniae [16]): > 500 µM
MIC (Enterococcus sp. [17]): > 500 µM
MIC (Staphylococcus aureus [18]): 500 µM (≈ 152 µg/mL)
MIC (Aspergillus fumigatus [19]): > 250 µM
MIC (Candida albicans [20]): > 250 µM
MIC [21]: 500 µM (≈ 152 µg/mL)
MIC (Candida tropicalis [22]): > 250 µM
MIC (Mycobacterium kansasii [23]): 125 µM (≈ 37.9 µg/mL)
MIC (Escherichia coli [24]): > 500 µM
MIC (Klebsiella pneumoniae [25]): > 500 µM
MIC (Mycobacterium kansasii [26]): 16 µM (≈ 4.85 µg/mL)
MIC [27]: 500 µM (≈ 152 µg/mL)
MIC (Candida tropicalis [28]): > 250 µM
MIC (Pseudomonas aeruginosa [29]): > 500 µM
MIC (Aspergillus fumigatus [30]): > 250 µM
MIC (Mycobacterium avium [31]): 125 µM (≈ 37.9 µg/mL)
MIC (Pichia kudriavzevii [32]): > 250 µM
MIC (Pichia kudriavzevii [33]): > 250 µM
MIC (Staphylococcus aureus [34]): 500 µM (≈ 152 µg/mL)
MIC (Candida albicans [35]): > 250 µM
MIC (Lichtheimia corymbifera [36]): > 250 µM
MIC (Staphylococcus aureus [37]): 500 µM (≈ 152 µg/mL)
MIC (Escherichia coli [38]): > 500 µM
MIC (Trichosporon asahii [39]): > 250 µM
MIC (Klebsiella pneumoniae [40]): > 500 µM
MIC (Nakaseomyces glabratus [41]): > 250 µM
MIC (Mycobacterium avium [42]): 125 µM (≈ 37.9 µg/mL)

O=C(Nc1ccc([N+](=O)[O-])cc1)c1cc([N+](=O)[O-])ccc1O
MIC (Nakaseomyces glabratus [1]): > 500 µM
MIC (Mycobacterium kansasii [2]): 62.5 µM (≈ 19 µg/mL)
MIC (Enterococcus sp. [3]): > 500 µM
MIC (Staphylococcus aureus [4]): 250 µM (≈ 75.8 µg/mL)
MIC (Pseudomonas aeruginosa [5]): > 500 µM
MIC [6]: > 500 µM
MIC (Mycobacterium kansasii [7]): 125 µM (≈ 37.9 µg/mL)
MIC [8]: 62.5 µM (≈ 19 µg/mL)
MIC (Trichosporon asahii [9]): > 500 µM
MIC [10]: > 500 µM
MIC (Klebsiella pneumoniae [11]): > 500 µM
MIC [12]: 125 µM (≈ 37.9 µg/mL)
MIC (Mycobacterium kansasii [13]): 62.5 µM (≈ 19 µg/mL)
MIC (Lichtheimia corymbifera [14]): > 500 µM
MIC (Mycobacterium kansasii [15]): 125 µM (≈ 37.9 µg/mL)
MIC (Klebsiella pneumoniae [16]): > 500 µM
MIC (Enterococcus sp. [17]): > 500 µM
MIC (Staphylococcus aureus [18]): 250 µM (≈ 75.8 µg/mL)
MIC (Aspergillus fumigatus [19]): > 500 µM
MIC (Candida albicans [20]): > 500 µM
MIC [21]: 500 µM (≈ 152 µg/mL)
MIC (Candida tropicalis [22]): > 500 µM
MIC (Mycobacterium kansasii [23]): 125 µM (≈ 37.9 µg/mL)
MIC (Escherichia coli [24]): > 500 µM
MIC (Klebsiella pneumoniae [25]): > 500 µM
MIC (Mycobacterium kansasii [26]): 16 µM (≈ 4.85 µg/mL)
MIC [27]: 500 µM (≈ 152 µg/mL)
MIC (Candida tropicalis [28]): > 500 µM
MIC (Pseudomonas aeruginosa [29]): > 500 µM
MIC (Aspergillus fumigatus [30]): > 500 µM
MIC (Mycobacterium avium [31]): 250 µM (≈ 75.8 µg/mL)
MIC (Pichia kudriavzevii [32]): > 500 µM
MIC (Pichia kudriavzevii [33]): > 500 µM
MIC (Staphylococcus aureus [34]): 250 µM (≈ 75.8 µg/mL)
MIC (Candida albicans [35]): > 500 µM
MIC (Lichtheimia corymbifera [36]): > 500 µM
MIC (Staphylococcus aureus [37]): 250 µM (≈ 75.8 µg/mL)
MIC (Escherichia coli [38]): > 500 µM
MIC (Trichosporon asahii [39]): > 500 µM
MIC (Klebsiella pneumoniae [40]): > 500 µM
MIC (Nakaseomyces glabratus [41]): > 500 µM
MIC (Mycobacterium avium [42]): 250 µM (≈ 75.8 µg/mL)
